# According to ChEMBL document CHEMBL1671864, “First assessment in humans of the safety, tolerability, pharmacokinetics, and ex vivo pharmacodynamic antimalarial activity of the new artemisinin derivative artemisone” (Antimicrob Agents Chemother, 2008):
# Legend:
# [1] = system: Plasma; assay: Half life in healthy human plasma assessed as metabolite BAY 78-1789 Half life at 40 mg, po administered as two 20 mg immediate release tablets daily for 3 days during 10 hrs overnight fasting state measured after 1 day; assay type: ADME, organism-based; details: in vivo, 24 h
# How it was run: (§1)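 Healthy Caucasian males took tablets once daily for 3 days with 240 ml water after a 10-h fast. Heparinised blood was drawn predose and at 0.25–14 h after the first and last doses. Plasma parent drug and metabolites M1–M3 were measured by LC/MS-MS (MRM, deuterated internal standard). Noncompartmental analysis gave Cmax observed, t1/2 = 0.693/kel and MRT = AUMC/AUC. Values are geometric means.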
# [2] = system: Plasma; assay: Ratio of AUC (0 to infinity) for metabolite BAY 78-1789 to AUC (0 to infinity) for compound in healthy human plasma at 80 mg, po administered as single dose for 3 days measured after 3 days; assay type: ADME, organism-based; details: in vivo, 72 h
# How it was run: (§2)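 Healthy Caucasian men (8 active, 4 placebo per dose) dosed with tablets daily for 3 days after 10-h fast. Plasma sampled 0.25–14 h after first and last doses. Parent and metabolites M1–M3 measured by LC/MS-MS (200 µl plasma). Metabolic ratio is metabolite AUC0-∞ divided by parent AUC0-∞ (log-linear trapezoidal, extrapolated by last concentration/kel). First vs third dose compared by paired t test.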
# [3] = system: Plasma; assay: AUC in healthy human plasma assessed as metabolite BAY 78-1789 AUC at 40 mg, po administered as two 20 mg immediate release tablets daily for 3 days during 10 hrs overnight fasting state measured after 1 day; assay type: ADME, organism-based; design: time < 10 hr, dose 40 mg, route oral; details: in vivo
# How it was run: (§3)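 Healthy Caucasian male volunteers took 40 mg (two 20-mg IR tablets) or 80 mg (four tablets) orally once daily for 3 days, with 240 ml water after a 10-h fast. Plasma was sampled predose to 14 h after the first and last doses. M1/M2/M3 were quantified by LC/MS-MS MRM against a D4-labelled internal standard. Cmax was read from observed data and AUC by log-linear trapezoidal rule, noncompartmental, geometric means.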
# [4] = system: Plasma; assay: AUC in healthy human plasma assessed as metabolite BAY 78-1789 AUC at 40 mg, po administered as two 20 mg immediate release tablets daily for 3 days during 10 hrs overnight fasting state measured after 3 day; assay type: ADME, organism-based; design: time < 10 hr, dose 40 mg, route oral; details: in vivo; how it was run: as §3
# [5] = system: Plasma; assay: Cmax in healthy human plasma assessed as metabolite BAY 78-1789 Cmax at 80 mg, po administered as single ascending doses during 10 hrs overnight fasting state; assay type: ADME, organism-based; design: dose 80 mg, route oral; details: in vivo
# How it was run: (§4)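 Healthy Caucasian male volunteers, single oral dose with 240 ml water after a 10-h overnight fast. Heparinised venous blood was drawn predose and at 0.25–14 h. Plasma was stored frozen. Parent drug and metabolites M1–M3 were measured by LC/MS-MS (MRM, deuterated internal standard). Noncompartmental analysis gave Cmax observed, t1/2 = 0.693/kel (terminal regression) and MRT = AUMC/AUC. Values are geometric means.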
# [6] = system: Plasma; assay: Tmax in healthy human plasma assessed as metabolite BAY 78-1789 Tmax at 80 mg, po administered as four 20 mg immediate release tablets daily for 3 days during 10 hrs overnight fasting state measured after 1 day; assay type: ADME, organism-based; details: in vivo, 24 h
# How it was run: (§5)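 Healthy Caucasian men (8 active, 4 placebo per dose) dosed with tablets daily for 3 days after 10-h fast. Lithium-heparin plasma sampled predose and 0.25–14 h after day-1 and day-3 doses, stored frozen. Parent and M1–M3 quantified by LC/MS-MS in positive-ion MRM. Tmax taken directly from observed individual data.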
# [7] = system: Plasma; assay: Tmax in healthy human plasma assessed as metabolite BAY 78-1789 Tmax at 80 mg, po administered as four 20 mg immediate release tablets daily for 3 days during 10 hrs overnight fasting state measured after 3 day; assay type: ADME, organism-based; details: in vivo, 72 h; how it was run: as §5
# [8] = system: Plasma; assay: Half life in healthy human plasma assessed as metabolite BAY 78-1789 Half life at 80 mg, po administered as four 20 mg immediate release tablets daily for 3 days during 10 hrs overnight fasting state measured after 3 day; assay type: ADME, organism-based; details: in vivo, 72 h; how it was run: as §1
# [9] = system: Plasma; assay: Ratio of AUC (0 to infinity) for metabolite BAY 78-1789 to AUC (0 to infinity) for compound in healthy human plasma at 40 mg, po administered as single dose for 3 days measured after 1 day; assay type: ADME, organism-based; details: in vivo, 24 h; how it was run: as §2
# [10] = system: Plasma; assay: Half life in healthy human plasma assessed as metabolite BAY 78-1789 Half life at 80 mg, po administered as four 20 mg immediate release tablets daily for 3 days during 10 hrs overnight fasting state measured after 1 day; assay type: ADME, organism-based; details: in vivo; how it was run: as §1
# [11] = system: Plasma; assay: AUC in healthy human plasma assessed as metabolite BAY 78-1789 AUC at 80 mg, po administered as four 20 mg immediate release tablets daily for 3 days during 10 hrs overnight fasting state measured after 1 day; assay type: ADME, organism-based; design: dose 80 mg, time < 10 hr, route oral; details: in vivo; how it was run: as §3
# [12] = system: Plasma; assay: Half life in healthy human plasma assessed as metabolite BAY 78-1789 Half life at 40 mg, po administered as two 20 mg immediate release tablets daily for 3 days during 10 hrs overnight fasting state measured after 3 day; assay type: ADME, organism-based; details: in vivo, 72 h; how it was run: as §1
# [13] = system: Plasma; assay: Ratio of AUC (0 to infinity) for metabolite BAY 78-1789 to AUC (0 to infinity) for compound in healthy human plasma at 40 mg, po administered as single dose for 3 days measured after 3 days; assay type: ADME, organism-based; details: in vivo, 72 h; how it was run: as §2
# [14] = system: Plasma; assay: Cmax in healthy human plasma assessed as metabolite BAY 78-1789 Cmax at 40 mg, po administered as two 20 mg immediate release tablets daily for 3 days during 10 hrs overnight fasting state measured after 1 day; assay type: ADME, organism-based; design: dose 40 mg, route oral; details: in vivo, 24 h; how it was run: as §1
# [15] = system: Plasma; assay: Half-life in healthy human plasma assessed as metabolite BAY 78-1789 half-life at 80 mg, po administered as single ascending doses during 10 hrs overnight fasting state; assay type: ADME, organism-based; details: in vivo; how it was run: as §4
# [16] = system: Plasma; assay: Cmax in healthy human plasma assessed as metabolite BAY 78-1789 Cmax at 40 mg, po administered as two 20 mg immediate release tablets daily for 3 days during 10 hrs overnight fasting state measured after 3 day; assay type: ADME, organism-based; design: dose 40 mg, route oral; details: in vivo, 72 h; how it was run: as §1
# [17] = system: Plasma; assay: AUC in healthy human plasma assessed as metabolite BAY 78-1789 AUC at 80 mg, po administered as four 20 mg immediate release tablets daily for 3 days during 10 hrs overnight fasting state measured after 3 day; assay type: ADME, organism-based; design: dose 80 mg, time < 10 hr, route oral; details: in vivo; how it was run: as §3
# [18] = system: Plasmodium falciparum; assay: Antimalarial activity against Plasmodium falciparum K1 in human plasma assessed as inhibition of hypoxanthine uptake by intraerythrocytic malaria parasites by hypoxanthine incorporation assay; assay type: functional, organism-based
# How it was run: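 K1 or TM90-C2A parasites were sorbitol-synchronized and cultured in RPMI 1640. Drug was diluted in drug-free human serum (0.04–40 ng/ml) or subject plasma was diluted twofold (8–8,192). Parasites were added at 2% hematocrit, 1% parasitemia (>95% rings), and [3H]hypoxanthine uptake was measured over 48 h. IC50 or ID50 came from concentration or dilution-response curves. Equivalent concentration = ID50 × IC50.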
# [19] = system: Plasma; assay: Ratio of AUC (0 to infinity) for metabolite BAY 78-1789 to AUC (0 to infinity) for compound in healthy human plasma at 80 mg, po administered as single dose for 3 days measured after 1 day; assay type: ADME, organism-based; details: in vivo, 24 h; how it was run: as §2
# [20] = system: Plasma; assay: Tmax in healthy human plasma assessed as metabolite BAY 78-1789 Tmax at 40 mg, po administered as two 20 mg immediate release tablets daily for 3 days during 10 hrs overnight fasting state measured after 3 day; assay type: ADME, organism-based; details: in vivo, 72 h; how it was run: as §5
# [21] = system: Plasma; assay: AUC (0 to infinity) in healthy human plasma assessed as metabolite BAY 78-1789 AUC (0 to infinity) at 80 mg, po administered as single ascending doses during 10 hrs overnight fasting state; assay type: ADME, organism-based; design: dose 80 mg, time infinity, route oral; details: in vivo
# How it was run: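 Healthy Caucasian male volunteers, single oral dose of 80 mg as four 20-mg immediate-release tablets, taken with 240 ml water after a 10-h overnight fast. Lithium-heparin venous blood was drawn predose and at 0.25–14 h, and plasma was stored frozen. Metabolites M1/M2/M3 were measured by LC/MS-MS (positive-ion MRM, deuterated internal standard). Noncompartmental analysis, AUC by log-linear trapezoidal rule extrapolated to infinity (Clast/kel), geometric means.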
# [22] = system: Plasma; assay: Cmax in healthy human plasma assessed as metabolite BAY 78-1789 Cmax at 80 mg, po administered as four 20 mg immediate release tablets daily for 3 days during 10 hrs overnight fasting state measured after 3 day; assay type: ADME, organism-based; design: dose 80 mg, route oral; details: in vivo, 72 h; how it was run: as §1
# [23] = system: Plasma; assay: Tmax in healthy human plasma assessed as metabolite BAY 78-1789 Tmax at 40 mg, po administered as two 20 mg immediate release tablets daily for 3 days during 10 hrs overnight fasting state measured after 1 day; assay type: ADME, organism-based; details: in vivo, 24 h; how it was run: as §5
# [24] = system: Plasma; assay: Cmax in healthy human plasma assessed as metabolite BAY 78-1789 Cmax at 80 mg, po administered as four 20 mg immediate release tablets daily for 3 days during 10 hrs overnight fasting state measured after 1 day; assay type: ADME, organism-based; design: dose 80 mg, route oral; details: in vivo, 24 h; how it was run: as §1
structure (smiles),measurement,setting,value
C[C@@H]1[C@H](O)C[C@H]2[C@@H](C)[C@H](N3CCS(=O)(=O)CC3)O[C@@H]3O[C@]4(C)CC[C@@H]1[C@]32OO4,t1/2,[1],1.52 h
same,Ratio,[2],0.52
same,AUC,[3],95.9 ng·h/mL
same,AUC,[4],84.9 ng·h/mL
same,Cmax,[5],74.3 ng/mL
same,Tmax,[6],2 h
same,Tmax,[7],2.5 h
same,t1/2,[8],1.86 h
same,Ratio,[9],0.54
same,t1/2,[10],1.83 h
same,AUC,[11],213.1 ng·h/mL
same,t1/2,[12],1.69 h
same,Ratio,[13],0.47
same,Cmax,[14],27.8 ng/mL
same,t1/2,[15],1.59 h
same,Cmax,[16],22.5 ng/mL
same,AUC,[17],165.1 ng·h/mL
same,IC50,[18],2.3 ng/mL
same,Ratio,[19],0.65
same,Tmax,[20],2.5 h
same,AUC,[21],294.8 ng·h/mL
same,Cmax,[22],38.2 ng/mL
same,Tmax,[23],2 h
same,Cmax,[24],51.9 ng/mL
